From ChEMBL document CHEMBL3244074, “2-Indanpropionic acids: structural leads for prostaglandin F2alpha antagonist development” (J Med Chem, 1979)
The source made the active and inactive calls. No cut-off for these calls is given here.

Assays:
Format in all cases: tissue-based
[1] = target: Prostaglandin F2-alpha receptor (Mus musculus) (UniProt P43117); assay: Antagonist activity at prostaglandin F2-alpha receptor in isolated Albino mouse ileum assessed as inhibition of KCl-induced spasmogenic effect preincubated for 3 mins followed by KCl challenge followed by compound washout
How it was run: (§1)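 Ileum sections were taken from female albino mice (20-25 g) killed by cervical dislocation and mounted in 37 °C baths under 200 mg tension, with isotonic contraction recording after a 30-min equilibration. A control contraction to KCl (54 mM bath) was followed by three washes. Compound was left on the tissue for 3 min, then KCl was re-added and the contraction recorded. After 5 min the tissue was washed three times and the control response repeated.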

[2] = target: Prostaglandin F2-alpha receptor (Mus musculus) (UniProt P43117); assay: Antagonist activity at prostaglandin F2-alpha receptor in isolated Albino mouse ileum assessed as inhibition of KCl-induced spasmogenic effect at 10^-4 M preincubated for 3 mins followed by KCl challenge relative to control; how it was run: as §1
[3] = target: Prostaglandin F2-alpha receptor (Mus musculus) (UniProt P43117); assay: Antagonist activity at prostaglandin F2-alpha receptor in isolated Albino mouse ileum assessed as inhibition of PGF2alpha-induced spasmogenic effect at 10^-3 M preincubated for 3 mins followed by PGF2alpha challenge relative to control
How it was run: (§2)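 This used female albino mouse ileum (20-25 g animals, killed by cervical dislocation), recorded isotonically under 200 mg tension at 37 °C after 30-min equilibration. A control PGF2α contraction was obtained and the bath washed three times. Compound was applied for 3 min before PGF2α challenge, and the contraction was recorded. Washing three times after 5 min was followed by a repeat PGF2α control response.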

[4] = target: Prostaglandin F2-alpha receptor (Mus musculus) (UniProt P43117); assay: Antagonist activity at prostaglandin F2-alpha receptor in isolated Albino mouse ileum assessed as inhibition of KCl-induced spasmogenic effect at 10^-3 M preincubated for 3 mins followed by KCl challenge relative to control; how it was run: as §1
[5] = target: Prostaglandin F2-alpha receptor (Mus musculus) (UniProt P43117); assay: Antagonist activity at prostaglandin F2-alpha receptor in isolated Albino mouse ileum assessed as inhibition of acetylcholine-induced spasmogenic effect at 10^-4 M preincubated for 3 mins followed by acetylcholine challenge relative to control
How it was run: (§3)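 Mouse ileum came from female albinos (20-25 g) killed by cervical dislocation and was held under 200 mg tension in 37 °C baths for isotonic recording, with 30-min equilibration. A control acetylcholine contraction was obtained, then three washes. Compound was in contact for 3 min before acetylcholine challenge and contraction recording. After 5 min there were three washes and the control response was redetermined.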

[6] = target: Prostaglandin F2-alpha receptor (Mus musculus) (UniProt P43117); assay: Antagonist activity at prostaglandin F2-alpha receptor in isolated Albino mouse ileum assessed as inhibition of acetylcholine-induced spasmogenic effect at 10^-3 M preincubated for 3 mins followed by acetylcholine challenge relative to control; how it was run: as §3
[7] = target: Prostaglandin F2-alpha receptor (Mus musculus) (UniProt P43117); assay: Antagonist activity at prostaglandin F2-alpha receptor in isolated Albino mouse ileum assessed as inhibition of PGF2alpha-induced spasmogenic effect preincubated for 3 mins followed by PGF2alpha challenge followed by compound washout; how it was run: as §2
[8] = target: Prostaglandin F2-alpha receptor (Mus musculus) (UniProt P43117); assay: Antagonist activity at prostaglandin F2-alpha receptor in isolated Albino mouse ileum assessed as inhibition of PGF2alpha-induced spasmogenic effect at 10^-4 M preincubated for 3 mins followed by PGF2alpha challenge relative to control; how it was run: as §2
[9] = target: Prostaglandin F2-alpha receptor (Mus musculus) (UniProt P43117); assay: Antagonist activity at prostaglandin F2-alpha receptor in isolated Albino mouse ileum assessed as inhibition of acetylcholine-induced spasmogenic effect at; how it was run: as §3
[10] = target: Prostaglandin F2-alpha receptor (Mus musculus) (UniProt P43117); assay: Antagonist activity at prostaglandin F2-alpha receptor in isolated Albino mouse ileum assessed as inhibition of KCl-induced spasmogenic effect at; how it was run: as §1
[11] = target: Prostaglandin F2-alpha receptor (Mus musculus) (UniProt P43117); assay: Antagonist activity at prostaglandin F2-alpha receptor in isolated Albino mouse ileum assessed as inhibition of PGF2alpha-induced spasmogenic effect at; how it was run: as §2
[12] = target: Prostaglandin F2-alpha receptor (Mus musculus) (UniProt P43117); assay: Antagonist activity at prostaglandin F2-alpha receptor in isolated Albino mouse ileum assessed as inhibition of acetylcholine-induced spasmogenic effect preincubated for 3 mins followed by acetylcholine challenge followed by compound washout; how it was run: as §3
[13] = target: Prostaglandin F2-alpha receptor (Mus musculus) (UniProt P43117); assay: Antagonist activity at prostaglandin F2-alpha receptor in isolated Albino mouse ileum assessed as inhibition of acetylcholine-induced spasmogenic effect at 3X10'-5 M preincubated for 3 mins followed by acetylcholine challenge relative to control; how it was run: as §3
[14] = target: Prostaglandin F2-alpha receptor (Mus musculus) (UniProt P43117); assay: Antagonist activity at prostaglandin F2-alpha receptor in isolated Albino mouse ileum assessed as inhibition of KCl-induced spasmogenic effect at 3X10'-5 M preincubated for 3 mins followed by KCl challenge relative to control; how it was run: as §1
[15] = target: Prostaglandin F2-alpha receptor (Mus musculus) (UniProt P43117); assay: Antagonist activity at prostaglandin F2-alpha receptor in isolated Albino mouse ileum assessed as inhibition of PGF2alpha-induced spasmogenic effect at 5X10'-5 M preincubated for 3 mins followed by PGF2alpha challenge relative to control; how it was run: as §2
[16] = target: Prostaglandin F2-alpha receptor (Mus musculus) (UniProt P43117); assay: Antagonist activity at prostaglandin F2-alpha receptor in isolated Albino mouse ileum assessed as inhibition of acetylcholine-induced spasmogenic effect at 5X10'-5 M preincubated for 3 mins followed by acetylcholine challenge relative to control; how it was run: as §3
[17] = target: Prostaglandin F2-alpha receptor (Mus musculus) (UniProt P43117); assay: Antagonist activity at prostaglandin F2-alpha receptor in isolated Albino mouse ileum assessed as inhibition of KCl-induced spasmogenic effect at 5X10'-5 M preincubated for 3 mins followed by KCl challenge relative to control; how it was run: as §1
[18] = target: Prostaglandin F2-alpha receptor (Mus musculus) (UniProt P43117); assay: Antagonist activity at prostaglandin F2-alpha receptor in isolated Albino mouse ileum assessed as inhibition of PGF2alpha-induced spasmogenic effect at 3X10'-5 M preincubated for 3 mins followed by PGF2alpha challenge relative to control; how it was run: as §2

Sequence of Prostaglandin F2-alpha receptor (Mus musculus) (P43117 whole entry): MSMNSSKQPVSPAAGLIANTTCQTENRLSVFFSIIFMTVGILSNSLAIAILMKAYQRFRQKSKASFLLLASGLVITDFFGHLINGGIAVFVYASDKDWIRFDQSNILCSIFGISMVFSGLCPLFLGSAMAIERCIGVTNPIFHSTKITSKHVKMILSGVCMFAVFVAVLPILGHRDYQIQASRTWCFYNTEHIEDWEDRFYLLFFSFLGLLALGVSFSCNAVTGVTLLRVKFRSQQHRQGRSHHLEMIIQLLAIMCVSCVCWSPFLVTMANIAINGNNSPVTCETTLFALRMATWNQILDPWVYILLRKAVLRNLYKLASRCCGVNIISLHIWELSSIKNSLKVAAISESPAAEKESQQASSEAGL

| SMILES | inhibition [1] | inhibition [2] | inhibition [3] | inhibition [4] | inhibition [5] | inhibition [6] | inhibition [7] | inhibition [8] | inhibition [9] | inhibition [10] | inhibition [11] | inhibition [12] | inhibition [13] [%] | inhibition [14] [%] | inhibition [15] [%] | inhibition [16] [%] | inhibition [17] [%] | inhibition [18] [%] |
| --- | --- | --- | --- | --- | --- | --- | --- | --- | --- | --- | --- | --- | --- | --- | --- | --- | --- | --- |
| CCCC1(CCC(=O)O)Cc2cc3c(cc2C1=O)OCO3 (centres undefined) | inactive | inactive | Active | Active | inactive | Active | inactive | 20% | inactive | inactive | inactive | inactive | – | – | – | – | – | – |
| CCCC1(CCC(=O)O)Cc2ccc(OC)cc2C1=O (centres undefined) | inactive | inactive | Active | Active | inactive | Active | inactive | 20% | inactive | inactive | inactive | inactive | – | – | – | – | – | – |
| CCCC1(CCC(=O)O)Cc2cc3c(cc2C1)OCO3 | inactive | inactive | Active | Active | inactive | Active | inactive | 20% | inactive | inactive | inactive | inactive | – | – | – | – | – | – |
| CCCC1(CCC(=O)O)Cc2cc(OCc3ccccc3)c(OCc3ccccc3)cc2C1=O (centres undefined) | inactive | 70% | Active | Active | 70% | Active | inactive | Active | Active | Active | Active | inactive | < 20 | 40 | 90 | 35 | 50 | 80 |
